# Measured values: ChEMBL document CHEMBL5724801, “EUbOPEN Chemogenomics Library - Multiplex” (2024)
# Where “and” joins values, the source holds several entries; their conditions need not be identical. Equal values may be shown once.
# How the values were obtained:
# Fibroblast = assay: Multiplex assay against human fibroblast; type: toxicity, cell-based
# Summary of the method: (§1)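 Cells were classed with CellPathfinder machine-learning gating, first as Hoechst high-intensity objects or normal cells, then (normal cells) as healthy, pyknosed or fragmented nuclei, and finally (pyknosed cells) as mitotic or apoptotic. Staining of live cells at seeding used Hoechst33342, BioTracker Green Microtubule Cytoskeleton Dye, MitoTracker Red and Annexin V Alexa Fluor 680, with imaging on a CQ1 microscope at 37°C and 5% CO2 after compound addition. Tubulin, mitochondrial-mass and membrane-permeability phenotypes are per cents of healthy-nucleus cells.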
# U2OS = assay: Multiplex assay against U2OS; type: toxicity, cell-based; conditions: human; summary of the method: as §1
# [1] = 12 h, 1 µM, compound concentration 1 uM
# [2] = 12 h, 10 µM, compound concentration 10 uM
# [3] = 24 h, 1 µM, compound concentration 1 uM
# [4] = 24 h, 10 µM, compound concentration 10 uM
# [5] = 48 h, 1 µM, compound concentration 1 uM
# [6] = 48 h, 10 µM, compound concentration 10 uM
smiles,measurement,setting,value
Cc1ccc(C(C)(O)c2nc3ccccc3s2)c(C)c1 (configuration not stated),Population Apoptotic (%),Fibroblast; [1],50% and 44%
same,Population Fragmented Nuclei (%),Fibroblast; [1],8% and 22%
same,Population Healthy Nuclei (%),Fibroblast; [1],78% and 48%
same,Population Hoechst High Intensity Objects (%),Fibroblast; [1],0% and 5%
same,Population Membrane Permeable-Phenotype (%),Fibroblast; [1],0% and 3%
same,Population Mitochondria Different-Phenotype (%),Fibroblast; [1],5% and 6%
same,Population Mitotic Cells (%),Fibroblast; [1],50% and 56%
same,Population Normal (%),Fibroblast; [1],99% and 95%
same,Population Pyknosed Nuclei (%),Fibroblast; [1],12% and 29%
same,Population Tubulin-Different-Phenotype (%),Fibroblast; [1],29% and 36%
same,Total Cell Count,Fibroblast; [1],125 and 180
same,Population Apoptotic (%),Fibroblast; [2],44% and 22%
same,Population Fragmented Nuclei (%),Fibroblast; [2],11% and 31%
same,Population Healthy Nuclei (%),Fibroblast; [2],72% and 43%
same,Population Hoechst High Intensity Objects (%),Fibroblast; [2],1% and 7%
same,Population Membrane Permeable-Phenotype (%),Fibroblast; [2],0% and 15%
same,Population Mitochondria Different-Phenotype (%),Fibroblast; [2],5% and 6%
same,Population Mitotic Cells (%),Fibroblast; [2],56% and 77%
same,Population Normal (%),Fibroblast; [2],98% and 92%
same,Population Pyknosed Nuclei (%),Fibroblast; [2],16% and 25%
same,Population Tubulin-Different-Phenotype (%),Fibroblast; [2],24% and 60%
same,Total Cell Count,Fibroblast; [2],153 and 149
same,Population Apoptotic (%),Fibroblast; [3],31% and 47%
same,Population Fragmented Nuclei (%),Fibroblast; [3],13% and 25%
same,Population Healthy Nuclei (%),Fibroblast; [3],73% and 54%
same,Population Hoechst High Intensity Objects (%),Fibroblast; [3],0% and 5%
same,Population Membrane Permeable-Phenotype (%),Fibroblast; [3],2% and 11%
same,Population Mitochondria Different-Phenotype (%),Fibroblast; [3],7% and 5%
same,Population Mitotic Cells (%),Fibroblast; [3],68% and 52%
same,Population Normal (%),Fibroblast; [3],99% and 94%
same,Population Pyknosed Nuclei (%),Fibroblast; [3],13% and 20%
same,Population Tubulin-Different-Phenotype (%),Fibroblast; [3],22% and 43%
same,Total Cell Count,Fibroblast; [3],139 and 173
same,Population Apoptotic (%),Fibroblast; [4],55% and 38%
same,Population Fragmented Nuclei (%),Fibroblast; [4],13% and 27%
same,Population Healthy Nuclei (%),Fibroblast; [4],74% and 46%
same,Population Hoechst High Intensity Objects (%),Fibroblast; [4],4% and 6%
same,Population Membrane Permeable-Phenotype (%),Fibroblast; [4],3% and 12%
same,Population Mitochondria Different-Phenotype (%),Fibroblast; [4],6% and 9%
same,Population Mitotic Cells (%),Fibroblast; [4],44% and 61%
same,Population Normal (%),Fibroblast; [4],95% and 93%
same,Population Pyknosed Nuclei (%),Fibroblast; [4],12% and 25%
same,Population Tubulin-Different-Phenotype (%),Fibroblast; [4],24% and 61%
same,Total Cell Count,Fibroblast; [4],152 and 143
same,Population Apoptotic (%),Fibroblast; [5],33% and 50%
same,Population Fragmented Nuclei (%),Fibroblast; [5],16% and 28%
same,Population Healthy Nuclei (%),Fibroblast; [5],73% and 57%
same,Population Hoechst High Intensity Objects (%),Fibroblast; [5],4% and 3%
same,Population Membrane Permeable-Phenotype (%),Fibroblast; [5],0% and 5%
same,Population Mitochondria Different-Phenotype (%),Fibroblast; [5],3% and 6%
same,Population Mitotic Cells (%),Fibroblast; [5],66% and 50%
same,Population Normal (%),Fibroblast; [5],95% and 96%
same,Population Pyknosed Nuclei (%),Fibroblast; [5],9% and 14%
same,Population Tubulin-Different-Phenotype (%),Fibroblast; [5],16% and 39%
same,Total Cell Count,Fibroblast; [5],129 and 174
same,Population Apoptotic (%),Fibroblast; [6],53% and 43%
same,Population Fragmented Nuclei (%),Fibroblast; [6],22% and 34%
same,Population Healthy Nuclei (%),Fibroblast; [6],68% and 53%
same,Population Hoechst High Intensity Objects (%),Fibroblast; [6],7%
same,Population Membrane Permeable-Phenotype (%),Fibroblast; [6],2% and 7%
same,Population Mitochondria Different-Phenotype (%),Fibroblast; [6],6% and 7%
same,Population Mitotic Cells (%),Fibroblast; [6],46% and 56%
same,Population Normal (%),Fibroblast; [6],92%
same,Population Pyknosed Nuclei (%),Fibroblast; [6],9% and 12%
same,Population Tubulin-Different-Phenotype (%),Fibroblast; [6],27% and 64%
same,Total Cell Count,Fibroblast; [6],156 and 143
same,Population Apoptotic (%),U2OS; [1],86% and 100%
same,Population Fragmented Nuclei (%),U2OS; [1],19% and 17%
same,Population Healthy Nuclei (%),U2OS; [1],70% and 78%
same,Population Hoechst High Intensity Objects (%),U2OS; [1],3% and 0%
same,Population Membrane Permeable-Phenotype (%),U2OS; [1],4% and 9%
same,Population Mitochondria Different-Phenotype (%),U2OS; [1],1% and 4%
same,Population Mitotic Cells (%),U2OS; [1],13% and 0%
same,Population Normal (%),U2OS; [1],96% and 99%
same,Population Pyknosed Nuclei (%),U2OS; [1],9% and 3%
same,Population Tubulin-Different-Phenotype (%),U2OS; [1],2% and 5%
same,Total Cell Count,U2OS; [1],249 and 141
same,Population Apoptotic (%),U2OS; [2],100% and 66%
same,Population Fragmented Nuclei (%),U2OS; [2],25% and 18%
same,Population Healthy Nuclei (%),U2OS; [2],67% and 77%
same,Population Hoechst High Intensity Objects (%),U2OS; [2],2% and 4%
same,Population Membrane Permeable-Phenotype (%),U2OS; [2],9% and 3%
same,Population Mitochondria Different-Phenotype (%),U2OS; [2],3% and 1%
same,Population Normal (%),U2OS; [2],97% and 95%
same,Population Pyknosed Nuclei (%),U2OS; [2],6% and 3%
same,Population Tubulin-Different-Phenotype (%),U2OS; [2],3% and 1%
same,Total Cell Count,U2OS; [2],234 and 89
same,Population Apoptotic (%),U2OS; [3],92% and 90%
same,Population Fragmented Nuclei (%),U2OS; [3],22% and 13%
same,Population Healthy Nuclei (%),U2OS; [3],69% and 80%
same,Population Hoechst High Intensity Objects (%),U2OS; [3],1% and 0%
same,Population Membrane Permeable-Phenotype (%),U2OS; [3],4% and 6%
same,Population Mitochondria Different-Phenotype (%),U2OS; [3],0% and 3%
same,Population Mitotic Cells (%),U2OS; [3],7% and 10%
same,Population Normal (%),U2OS; [3],98% and 99%
same,Population Pyknosed Nuclei (%),U2OS; [3],8% and 6%
same,Population Tubulin-Different-Phenotype (%),U2OS; [3],3% and 4%
